Reference: ChEMBL document CHEMBL1123067, “Evaluation of the brain-specific delivery of radioiodinated (iodophenyl)alkyl-substituted amines coupled to a dihydropyridine carrier” (J Med Chem, 1985)

Key:
Assay type in all cases: ADME, organism-based
Rattus norvegicus [1] = assay: Distribution of radioactivity in kidney tissues of Sprague-Dawley rats after 30 min injection by intravenously; value ranges from 1.14-1.4; conditions: in vivo, iv, 0.5 h
In short: (§1)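 Female Sprague-Dawley rats, 10–12 weeks old (170–200 g), fed ad libitum, under ether anaesthesia. Each received 15.1 μCi of the ¹²⁵I-labelled pyridinium conjugate or 10.6 μCi of the dihydropyridine conjugate by lateral tail vein. Dose was in 20% Me2SO/saline with vitamin E (~5 mg/mL), 0.22-μm filtered. Five rats per time point. Tissue activity was read against injected-solution standards as % injected dose/g.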

Rattus norvegicus [2] = assay: Distribution of radioactivity in liver tissues of Sprague-Dawley rats after 30 min injection by intravenously; value ranges from 1.06-1.29; conditions: in vivo, iv, 0.5 h; in short: as §1
Rattus norvegicus [3] = assay: Distribution of radioactivity in liver tissues of Sprague-Dawley rats after 5 min injection by intravenously; value ranges from 1.06-2.71; conditions: in vivo, iv; in short: as §1
Rattus norvegicus [4] = assay: Distribution of radioactivity in liver tissues of Sprague-Dawley rats after 60 min injection by intravenously; value ranges from 0.47-1.17; conditions: in vivo, iv, 1 h; in short: as §1
Rattus norvegicus [5] = assay: Distribution of radioactivity in lung tissues of Sprague-Dawley rats after 15 min injection by intravenously; value ranges from 3.10-3.77; conditions: in vivo, iv, 0.25 h
In short: (§2)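 Female Sprague-Dawley rats, 10–12 weeks, 170–200 g, fed ad libitum, five per time point. Agent dissolved in minimal Me2SO, diluted with saline to 20% Me2SO, with vitamin E (~5 mg/mL) added, 0.22-µm filtered. 15.1 or 10.6 µCi (per agent) injected into lateral tail vein under ether. Lungs taken; % injected dose/g against injected-solution standards; mean (range).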

Rattus norvegicus [6] = assay: Distribution of radioactivity in kidney tissues of Sprague-Dawley rats after 5 min injection by intravenously; value ranges from 1.64-3.43; conditions: in vivo, iv; in short: as §1
Rattus norvegicus [7] = assay: Distribution of radioactivity in kidney tissues of Sprague-Dawley rats after 60 min injection by intravenously; value ranges from 0.89-1.19; conditions: in vivo, iv, 1 h; in short: as §1
Rattus norvegicus [8] = assay: Distribution of radioactivity in liver tissues of Sprague-Dawley rats after 15 min injection by intravenously; value ranges from 1.23-1.78; conditions: in vivo, iv, 0.25 h; in short: as §1
Rattus norvegicus [9] = assay: Distribution of radioactivity in heart tissues of Sprague-Dawley rats after 15 min injection by intravenously; value ranges from 2.24-2.58; conditions: in vivo, iv, 0.25 h
Rattus norvegicus [10] = assay: Distribution of radioactivity in lung tissues of Sprague-Dawley rats after 30 min injection by intravenously; value ranges from 2.26-2.89; conditions: in vivo, iv, 0.5 h; in short: as §2
Rattus norvegicus [11] = assay: Distribution of radioactivity in lung tissues of Sprague-Dawley rats after 5 min injection by intravenously; value ranges from 3.62-7.08; conditions: in vivo, iv; in short: as §2
Rattus norvegicus [12] = assay: Distribution of radioactivity in lung tissues of Sprague-Dawley rats after 60 min injection by intravenously; value ranges from 2.11-3.79; conditions: in vivo, iv, 1 h; in short: as §2
Rattus norvegicus [13] = assay: Distribution of radioactivity in brain tissues of Sprague-Dawley rats after 60 min injection by intravenously; value ranges from 0.76-1.42; conditions: in vivo, iv, 1 h
Rattus norvegicus [14] = assay: Distribution of radioactivity in blood tissues of Sprague-Dawley rats after 60 min injection by intravenously; value ranges from 0.28-0.37; conditions: in vivo, iv, 1 h
Rattus norvegicus [15] = assay: Distribution of radioactivity in heart tissues of Sprague-Dawley rats after 60 min injection by intravenously; value ranges from 1.68-2.23; conditions: in vivo, iv, 1 h; in short: as §1
Rattus norvegicus [16] = assay: Distribution of radioactivity in kidney tissues of Sprague-Dawley rats after 15 min injection by intravenously; value ranges from 1.42-1.82; conditions: in vivo, iv, 0.25 h; in short: as §1
Rattus norvegicus [17] = assay: Distribution of radioactivity in brain tissues of Sprague-Dawley rats after 15 min injection by intravenously; value ranges from 1.05-1.25; conditions: in vivo, iv, 0.25 h
Rattus norvegicus [18] = assay: Distribution of radioactivity in heart tissues of Sprague-Dawley rats after 30 min injection by intravenously; value ranges from 1.96-2.46; conditions: in vivo, iv, 0.5 h
Rattus norvegicus [19] = assay: Distribution of radioactivity in blood tissues of Sprague-Dawley rats after 15 min injection by intravenously; value ranges from 0.31-0.4; conditions: in vivo, iv, 0.25 h
Rattus norvegicus [20] = assay: Distribution of radioactivity in blood tissues of Sprague-Dawley rats after 30 min injection by intravenously; value ranges from 0.35-0.4; conditions: in vivo, iv, 0.5 h
Rattus norvegicus [21] = assay: Distribution of radioactivity in blood tissues of Sprague-Dawley rats after 5 min injection by intravenously; value ranges from 0.28-0.46; conditions: in vivo, iv
Rattus norvegicus [22] = assay: Distribution of radioactivity in heart tissues of Sprague-Dawley rats after 5 min injection by intravenously; value ranges from 2.36-3.96; conditions: in vivo, iv; in short: as §1
Rattus norvegicus [23] = assay: Distribution of radioactivity in brain tissues of Sprague-Dawley rats after 30 min injection by intravenously; value ranges from 0.81-1.26; conditions: in vivo, iv, 0.5 h
Rattus norvegicus [24] = assay: Distribution of radioactivity in brain tissues of Sprague-Dawley rats after 5 min injection by intravenously; value ranges from 0.97-2.17; conditions: in vivo, iv
[25] = Brain to blood ratio in Sprague-Dawley rats after 5 min injection by intravenously; conditions: rat, brain and blood, iv
In short: (§3)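 Female Sprague-Dawley rats, 10–12 weeks old (170–200 g), fed ad libitum. The ¹²⁵I-labelled agent was dissolved in minimal Me2SO, diluted with saline to a final 20% Me2SO, filtered (0.22 μm), and injected into a lateral tail vein under ether anaesthesia. Tissues were counted against samples of the injected solution and expressed as % injected dose/g (mean, range). Brain/blood ratio is from the means.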

[26] = Brain to blood ratio in Sprague-Dawley rats after 60 min injection by intravenously; conditions: rat, brain and blood, iv; in short: as §3
[27] = Brain to blood ratio in Sprague-Dawley rats after 30 min injection by intravenously; conditions: rat, brain and blood, iv; in short: as §3
[28] = Brain to blood ratio in Sprague-Dawley rats after 15 min injection by intravenously; conditions: rat, brain and blood, iv; in short: as §3

## CN1C=CCC(C(=O)Nc2ccc([125I])cc2)=C1
Rattus norvegicus [1]
  Distribution: 1.23%
Rattus norvegicus [2]
  Distribution: 1.18%
Rattus norvegicus [3]
  Distribution: 1.65%
Rattus norvegicus [4]
  Distribution: 0.82%
Rattus norvegicus [5]
  Distribution: 3.3%
Rattus norvegicus [6]
  Distribution: 2.36%
Rattus norvegicus [7]
  Distribution: 1.07%
Rattus norvegicus [8]
  Distribution: 1.56%
Rattus norvegicus [9]
  Distribution: 2.43%
Rattus norvegicus [10]
  Distribution: 2.43%
Rattus norvegicus [11]
  Distribution: 4.61%
Rattus norvegicus [12]
  Distribution: 2.77%
Rattus norvegicus [13]
  Distribution: 1.12%
Rattus norvegicus [14]
  Distribution: 0.31%
Rattus norvegicus [15]
  Distribution: 1.88%
Rattus norvegicus [16]
  Distribution: 1.56%
Rattus norvegicus [17]
  Distribution: 1.16%
Rattus norvegicus [18]
  Distribution: 2.18%
Rattus norvegicus [19]
  Distribution: 0.35%
Rattus norvegicus [20]
  Distribution: 0.38%
Rattus norvegicus [21]
  Distribution: 0.37%
Rattus norvegicus [22]
  Distribution: 2.86%
Rattus norvegicus [23]
  Distribution: 1.01%
Rattus norvegicus [24]
  Distribution: 1.14%
[25]
  Kp at 5 min: 3.87
[26]
  Kp at 1 h: 3.6
[27]
  Kp at 0.5 h: 2.66
[28]
  Kp at 0.25 h: 3.29
